# MT1-MMP txn act: MT1-MMP promoter reporter activation – cell-based, luciferase luminescence, primary screen | HT1080 MT1-MMP promoter luciferase reporter, overnight; hits give high values | activation factor at 10 µM | 86,000 compounds, 0.16% hits;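 active means activation factor of at least 2 for MT1-MMP transcription at 10 µM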
# AP ELISA ortho: alternative complement pathway inhibitors, primary screen, biochemical, ELISA, human serum, orthogonally pooled compounds; LPS-coated ELISA, C3 deposition; tested in compound mixtures; inhibition, % at 5 µM; 62,000 compounds, 0.08% hits;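 active means inhibition above 30% in each of the two pooled mixtures holding the compound, so the lower value exceeds 30%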;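 further: 0% = serum in Mg-EGTA without compound and 100% = EDTA serum blank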
#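 Assay system: human serum alternative complement pathway, C3 deposition on LPS-coated wells; Dosing: 5 µM per compound in ten-compound mixtures; Detection: Anti-C3 ELISA, OD 450 nm; Buffer or medium: Mg2+-EGTA GVB++ buffer containing human serum at 1:15 dilution; Timing: 1 h at 37 °C; Replication: two different pools per compound.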
# Her2 expr inh: inhibitors of Her2 protein expression, primary screen, SKBR-3 cells, AlphaScreen, 66K library; SKBR-3 HER2 protein level, 18-24 h; hits give low values; Receptor tyrosine-protein kinase erbB-2 (Homo sapiens), P04626; HER2 level % of control, % at 10 µM; 65,000 compounds, 0.69% hits;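 active means HER2 level under 5% of the carrier-only control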;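 further: 100% = DMSO carrier and 0% = 500 nM PU-H71 HSP90 inhibitor; lower value means stronger loss of Her2 protein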
# Target sequence (P04626 whole entry, looked up): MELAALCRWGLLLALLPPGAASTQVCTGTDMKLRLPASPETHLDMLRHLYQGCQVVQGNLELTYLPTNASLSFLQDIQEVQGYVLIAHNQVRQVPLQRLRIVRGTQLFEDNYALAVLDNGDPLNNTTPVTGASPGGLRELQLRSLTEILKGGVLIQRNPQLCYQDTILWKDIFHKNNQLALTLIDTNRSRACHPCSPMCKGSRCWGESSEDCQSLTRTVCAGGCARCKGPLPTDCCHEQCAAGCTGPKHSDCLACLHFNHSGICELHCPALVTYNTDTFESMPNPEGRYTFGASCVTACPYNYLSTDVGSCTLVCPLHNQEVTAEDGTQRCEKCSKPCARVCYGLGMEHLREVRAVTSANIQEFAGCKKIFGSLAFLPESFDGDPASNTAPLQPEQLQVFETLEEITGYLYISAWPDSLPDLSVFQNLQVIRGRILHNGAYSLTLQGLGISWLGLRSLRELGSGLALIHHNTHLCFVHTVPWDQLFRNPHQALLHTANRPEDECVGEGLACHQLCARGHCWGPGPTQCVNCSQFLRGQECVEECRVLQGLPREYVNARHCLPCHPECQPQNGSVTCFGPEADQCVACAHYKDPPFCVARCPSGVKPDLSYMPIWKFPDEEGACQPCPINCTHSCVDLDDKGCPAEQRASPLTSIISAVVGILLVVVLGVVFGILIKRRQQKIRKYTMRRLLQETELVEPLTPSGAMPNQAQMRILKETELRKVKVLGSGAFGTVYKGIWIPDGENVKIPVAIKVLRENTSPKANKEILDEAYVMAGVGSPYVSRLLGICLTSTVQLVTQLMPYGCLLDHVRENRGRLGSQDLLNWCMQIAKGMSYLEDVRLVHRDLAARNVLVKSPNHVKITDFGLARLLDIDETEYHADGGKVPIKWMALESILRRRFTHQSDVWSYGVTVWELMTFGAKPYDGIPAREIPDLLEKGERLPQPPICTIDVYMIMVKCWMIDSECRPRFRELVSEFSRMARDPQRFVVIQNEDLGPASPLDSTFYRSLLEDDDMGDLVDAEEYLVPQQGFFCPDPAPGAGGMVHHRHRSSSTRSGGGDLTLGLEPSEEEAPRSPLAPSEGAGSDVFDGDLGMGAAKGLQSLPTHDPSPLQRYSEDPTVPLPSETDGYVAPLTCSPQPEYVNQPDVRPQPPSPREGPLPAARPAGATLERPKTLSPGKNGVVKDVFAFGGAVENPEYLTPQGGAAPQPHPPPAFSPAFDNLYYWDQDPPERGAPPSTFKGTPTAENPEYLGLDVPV
# HEK293 NFkB inh: inhibitors of PMA/ionomycin-induced NF-kB reporter, primary screen, antigen receptor NF-kB inhibitor project, cell-based, HEK-293 luciferase reporter, luminescence | HEK-293 NF-kB luciferase reporter | inhibition, % at 3 µM | 62,000 compounds, 0.21% hits | AID 465, 2006;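 active means inhibition above the mean of all tested compounds plus 3 SD, cut at about 40% in these data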;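 further: 0% = stimulated DMSO wells and 100% = 10 µM reference inhibitor 5653914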
#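 Timing: 1 h pretreatment, 16 h stimulation, 37 °C; system: HEK-293 cells with stable firefly luciferase reporter driven by four HIV NF-kB elements; doses: 3 µM once, 0.30% DMSO; measured by: luciferase luminescence; control set: DMSO and 10 µM reference inhibitor; repeats: single test; reagent: PMA plus ionomycin mix as NF-kB-activating stimulus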
# JNK3 inh: JNK3 kinase activity inhibitors, primary screen, biochemical, human, purified enzyme. Mitogen-activated protein kinase 10 (Homo sapiens), P53779. HTS. inhibition, % at 8 µM. 60,000 compounds, 0.61% hits. AID 746, 2007; in the data active means inhibition above about 17%;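 further: 0% = DMSO and 100% = reference inhibitor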
# * = called active by the depositor; . = no result given. Shown are actives, neighbours in structure and some others; about 1.1% of the full set was active somewhere.
SMILES,MT1-MMP txn act,AP ELISA ortho,Her2 expr inh,HEK293 NFkB inh,JNK3 inh
COc1ccc(Cl)c(Cn2c(NCc3ccco3)nc3c2c(=O)n(C)c(=O)n3C)c1,.,1.4,-25.7*,27.9,-4.3
N#C/C(=N\Nc1ccccc1F)C(=N)N1CCCCC1,2*,.,.,.,.
Cc1ccc2c(c1)CCCN2C(=O)c1ccoc1C,1.1,12.6,-29.3*,11.7,3.8
C=CCNC(=O)c1ccc(N(CC=C)S(C)(=O)=O)cc1,1.1,.,.,.,.
CC(=O)C1C(c2ccccc2Cl)NC(=O)NC1(O)C(F)(F)F (configuration not stated),1.1,14.9,83.8,8.2,-3.8
Fc1ccc2nc3[nH]c4ccccc4c3nc2c1,1.5,6.0,56.3,-26.8,37.1*
CC1CCc2nc(N)c(C#N)c(-c3ccncc3)c2C1 (configuration not stated),1.1,11.4,100.2,15.6,17.1*
C=CCn1cnc2c(c1=O)c1nc3ccccc3nc1n2/N=C/c1cccc(OC)c1,1,10.0,69.1,21.5,-1.6
Nc1ccc2c(c1)N1CCN=C1S2,1.2,.,85.8,.,1.1
CCOc1ccc(C(C)(O)CN2CCOCC2)cc1 (configuration not stated),1.2,.,.,.,.
CCOC(=O)N1CCC(n2c(=S)[nH]c3ccccc3c2=O)CC1,1.1,.,.,.,.
CCOc1cc(C(=O)CSc2nnc(CNc3ccc(Cl)cc3)o2)ccc1NC(=O)CC,1.2,8.9,-21.5*,5.4,1.0
COC(=O)CS(=O)(=O)c1nnc([C@H](Cc2ccccc2)NC(=O)OC(C)(C)C)o1,0.8,-1.4,-17.1*,12.5,-2.2
Cc1noc(C)c1C(=O)N1CCc2ccccc2C1,1.2,17.2,-16.0*,5.1,-0.8
COCCn1cnc2c(c1=O)c1nc3ccccc3nc1n2/N=C/c1cccc(OC)c1OC,1.1,2.7,-0.7*,16.8,-1.3
CCc1nc(C)ccc1OCC(=O)NCCCN(C)C,1.1,4.9,-28.1*,14.3,-1.1
Cc1c(Cl)cccc1NC(=O)COc1ccc(S(=O)(=O)N2CCOCC2)cc1,1.2,.,.,.,.
Cc1cc(O)ccc1Nc1nc(-c2sc(N)nc2C)cs1,1.2,14.9,86.0,12.0,-1.2
Cc1ccc2nc(NCCCO)nc(-c3ccccc3)c2c1,0.9,.,.,.,.
Cc1cnc(NC(=O)c2c(O)c3cccc4c3n(c2=O)CCC4)s1,1.1,-2.7,71.2,7.2,2.4
c1ccc(-n2cnc3cc(NCc4cccs4)ccc32)cc1,1.1,.,.,.,.
O=c1[nH]c(-c2ccccn2)nc2ccccc12,1.3,.,111.0,.,-2.3
O=C(Oc1ccc2ccccc2c1)c1ccco1,1.1,9.8,97.8,9.1,2.1
O=S(=O)(Nc1cccc2ncccc12)c1cccs1,0.1,2.2,-7.3*,11.4,-1.6
C=CCn1c(NCc2cc(C)ccc2O)nc2ccccc21,1.1,8.5,73.9,1.0,0.8
SMILES,MT1-MMP txn act,AP ELISA ortho,Her2 expr inh,HEK293 NFkB inh,JNK3 inh
Cc1ccc(S(=O)(=O)Cc2csc(N)n2)cc1,1.1,1.4,101.3,8.2,-2.2
Cc1cccc(Nc2nc(-c3ccccn3)cs2)n1,0.9,-0.3,-20.9*,-95.0,6.6
O=S(=O)(c1ccc2c(c1)C(=NO)c1cc(S(=O)(=O)N3CCCCC3)ccc1-2)N1CCCCC1,0,-10.4,-21.8*,-0.5,1.8
N#Cc1c(NCc2ccccc2)ccnc1NCc1cccnc1,0.9,-5.9,110.4,11.4,74.7*
CC(C)C(=O)Nc1nc(-c2ccccc2)ns1,2*,.,.,.,.
CCN1/C(=C/C(=O)c2ccco2)Sc2ccccc21,1.4,13.5,-0.5*,12.0,3.6
CC(C)COC(=O)c1cccc2c1-c1ccccc1/C2=N\O,1.2,.,.,.,.
CCCCN(CCCC)S(=O)(=O)c1ccc(C(=O)Nc2nnc(COC)o2)cc1,1.1,11.3,-16.9*,17.4,-0.9
CC#CCCCC(=O)Nc1cc(OC)nc(OC)n1,1.1,-7.8,-24.5*,1.5,1.1
Nc1ccc(N2CCN(C(=O)c3ccco3)CC2)cc1,1.1,.,.,.,.
CCOC(=O)N1CCN(c2nnnn2-c2ccccc2)CC1,1.1,-3.4,-25.6*,13.4,0.5
COc1ccccc1-c1nnc2sc(-c3ccc(N(C)C)cc3)nn12,0.5,8.1,34.6,55.1*,6.2
COc1ccc(Nc2nc(N3CCCC3)c3ccccc3n2)cc1,0.8,3.8,-5.6*,16.4,-8.3
Clc1cccc(CSc2nnc(-c3cccnc3)n2Cc2ccco2)c1,1.1,37.3*,76.5,9.2,-4.0
COc1cccc(C2=NC(C)(C)NC(c3ccccc3O)C2)c1 (configuration not stated),2.1*,10.9,18.1,9.5,2.9
CCN(CC)c1ccc2c(c1)OC(N)=C(C#N)C2c1cccnc1 (configuration not stated),0.4,10.9,58.7,52.7*,-5.8
CNC(=O)c1cc2cccc(OC)c2oc1=O,1.1,-1.1,117.0,7.3,1.9
O=C(NCc1ccco1)C1CCN(S(=O)(=O)c2cccc3cccnc23)CC1,1.1,4.0,-17.2*,3.8,2.4
Cn1cnnc1SCC(=O)Nc1sccc1C#N,1.2,5.8,98.2,-2.3,-5.2
COc1ccc(-c2csc(NCc3ccco3)n2)cc1,0.8,-5.7,97.7,-21.3,.
CC1CC(C)(C)Nc2ccc(OC(=O)c3ccco3)cc21 (configuration not stated),.,18.7,-31.2*,57.9*,9.2
CCOC(=O)N1CCN(c2nc(-c3cccs3)cc(C(F)(F)F)n2)CC1,1.1,.,.,.,.
C=CCSc1nncn1/N=C/c1ccc(OC)cc1,2*,-4.8,116.6,-21.6,5.0
CCOC(=O)c1ccc(NC(=O)N2CCN(CCc3ccccc3)CC2)cc1,1.1,19.5,78.6,0.2,-2.8
O=C(c1cc2ccccc2oc1=O)N(Cc1ccccc1)Cc1ccc2c(c1)OCO2,2.5*,.,.,.,.
CN(C)c1ccc(-c2nn3c(-c4ccccc4Cl)nnc3s2)cc1,0.6,1.4,43.4,34.5,4.2
COc1ccc(-n2nnnc2S(=O)(=O)Cc2ccc(C(=O)O)cc2)cc1,1,10.5,36.4,21.3,-3.1
CCOC(=O)c1ccc(Cn2cnc3ccccc3c2=O)cc1,1.2,12.1,94.0,-4.4,39.2*
Cc1nc(SCn2nnc3ccccc3c2=O)nc(C)c1C,1.1,5.0,93.7,-0.1,-0.8
COc1cccc(NC(=O)c2ccc3snnc3c2)c1,1.8,.,.,.,.

# Source: PubChem BioAssay
